According to ChEMBL document CHEMBL3351507, “11H-Pyrido[3',2':4,5]pyrrolo[3,2-c]cinnoline and pyrido[3',2':4,5]pyrrolo[1,2-c][1,2,3]benzotriazine: two new ring systems with antitumor activity” (2014):
The source made the active and inactive calls.

Experiments:
[1] = tested on: HOP-92; test: Cytotoxicity against human HOP92 cells assessed as growth inhibition after 72 hrs by MTT assay; format: functional; settings: HOP-92, 72 h
[2] = tested on: NCI-H460; test: Cytotoxicity against human NCI-H460 cells assessed as growth inhibition after 72 hrs by MTT assay; format: functional; settings: NCI-H460, 72 h
[3] = tested on: SK-MEL-28; test: Cytotoxicity against human SK-MEL-28 cells assessed as growth inhibition after 72 hrs by MTT assay; format: functional; settings: SK-MEL-28, 72 h
Outline: (§1)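 NCI 60-cell-line panel screen. Compounds were tested at 5 concentrations in 10-fold dilution (10^-4 to 10^-8 M) across the full panel. GI50 was taken as the molar concentration giving 50% inhibition of net cell growth.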

[4] = tested on: SR; test: Cytotoxicity against human SR cells assessed as growth inhibition after 72 hrs by MTT assay; format: functional; outline: as §1
[5] = Cytotoxicity against human UACC257 cells assessed as growth inhibition after 72 hrs by MTT assay; format: functional; settings: UACC-257, 72 h; outline: as §1
[6] = Cytotoxicity against human Hs578T cells assessed as growth inhibition after 72 hrs by MTT assay; format: functional; settings: Hs-578T
[7] = tested on: DU-145; test: Cytotoxicity against human DU145 cells assessed as growth inhibition after 72 hrs by MTT assay; format: functional; settings: DU-145, 72 h
[8] = tested on: CCRF-CEM; test: Resistance index, ratio of GI50 for human vinblastin-resistant CEM cells to GI50 for human CEM cells; format: functional
Outline: (§2)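 CEMVbl-100 (vinblastine-selected CEM) was grown in RPMI-1640 with 0.1 µg/mL vinblastine. LoVoDoxo was grown in HAM's F12 with 0.1 µg/mL doxorubicin; parental CEM and LoVo were grown without drug. Media had 10% FBS. 5x10^3 cells were seeded, preincubated 24 h at 37 °C, then exposed 72 h to compound (DMSO <1%). Read-out was MTT; GI50 came from dose-response curves of ≥3 experiments. RI = GI50 resistant / GI50 parental.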

[9] = tested on: Jurkat; test: Induction of apoptosis in human Jurkat cells assessed as caspase-8 activation at 500 nM after 6 hrs by plate reader analysis; format: functional, cell-based
Outline: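 Jurkat cells were treated with 500 nM compound for 6 h and 24 h, then lysed. Lysates were incubated with pNA-conjugated substrates: Ac-DEVD (caspase-3), Ac-IETD (caspase-8) and LEHD (caspase-9). pNA release was read at 405 nm and normalized to Bradford protein. Results are expressed as fold increase over untreated control.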

[10] = tested on: M14; test: Cytotoxicity against human M14 cells assessed as growth inhibition after 72 hrs by MTT assay; format: functional; settings: M14, 72 h
[11] = Cytotoxicity against human UO31 cells assessed as growth inhibition after 72 hrs by MTT assay; format: functional; settings: UO-31, 72 h; outline: as §1
[12] = tested on: CCRF-CEM; test: Cytotoxicity against human vinblastin-resistant CEM cells assessed as growth inhibition after 72 hrs by MTT assay; format: functional; outline: as §2
[13] = tested on: Jurkat; test: Cell cycle arrest in human Jurkat cells assessed as accumulation at G1 phase at 0.5 uM after 24 hrs by propidium iodide staining-based flow cytometry (reference value: 62.6%); format: functional
[14] = tested on: COLO 205; test: Cytotoxicity against human COLO205 cells assessed as growth inhibition after 72 hrs by MTT assay; format: functional; settings: COLO 205, 72 h
[15] = tested on: SK-OV-3; test: Cytotoxicity against human SKOV3 cells assessed as growth inhibition after 72 hrs by MTT assay; format: functional; settings: SK-OV-3, 72 h; outline: as §1
[16] = tested on: SNB-75; test: Cytotoxicity against human SNB75 cells assessed as growth inhibition after 72 hrs by MTT assay; format: functional; settings: SNB-75, 72 h; outline: as §1
[17] = tested on: MCF7; test: Cytotoxicity against human MCF7 cells assessed as growth inhibition after 72 hrs by MTT assay; format: functional; settings: MCF7, 72 h
[18] = tested on: Jurkat; test: Induction of apoptosis in human Jurkat cells assessed as loss of plasma membrane asymmetry at 250 to 500 nM after 24 hrs by annexin V-FITC/propidium iodide staining-based flow cytofluorimetric analysis; format: functional, cell-based
Outline: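 Jurkat cells were incubated with 250 or 500 nM compound for 6 h or 24 h. They were then double-stained with Annexin V-FITC and propidium iodide and analysed by flow cytometry (488 nm excitation; emission 525 and 585 nm). Mean ± SEM of 3 experiments.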

[19] = tested on: HL-60(TB); test: Cytotoxicity against human HL-60(TB) cells assessed as growth inhibition after 72 hrs by […] assay; format: functional; settings: HL-60, 72 h
Outline: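 HL-60(TB) was tested within the NCI 60 human cancer cell line panel. Compounds that met the NCI single-dose activity criteria were retested on the full panel at 5 concentrations in 10-fold dilutions (10-4–10-8 M). GI50 is the molar concentration giving 50% inhibition of net cell growth; TGI was also reported.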

[20] = tested on: SW-620; test: Cytotoxicity against human SW620 cells assessed as growth inhibition after 72 hrs by MTT assay; format: functional; settings: SW-620, 72 h; outline: as §1
[21] = tested on: SK-MEL-2; test: Cytotoxicity against human SK-MEL-2 cells assessed as growth inhibition after 72 hrs by MTT assay; format: functional; settings: SK-MEL-2, 72 h; outline: as §1
[22] = tested on: RPMI-8226; test: Cytotoxicity against human RPMI8226 cells assessed as growth inhibition after 72 hrs by MTT assay; format: functional; settings: RPMI-8226, 72 h; outline: as §1
[23] = tested on: SNB-19; test: Cytotoxicity against human SNB19 cells assessed as growth inhibition after 72 hrs by MTT assay; format: functional; settings: SNB-19, 72 h; outline: as §1
[24] = tested on: BT-549; test: Cytotoxicity against human BT549 cells assessed as growth inhibition after 72 hrs by MTT assay; format: functional; settings: BT-549, 72 h
[25] = tested on: A498; test: Cytotoxicity against human A498 cells assessed as growth inhibition after 72 hrs by MTT assay; format: functional; settings: A498, 72 h
[26] = tested on: RXF 393; test: Cytotoxicity against human RXF393 cells assessed as growth inhibition after 72 hrs by MTT assay; format: functional; settings: RXF 393, 72 h; outline: as §1
[27] = Cytotoxicity against human HCT15 cells assessed as growth inhibition after 72 hrs by MTT assay; format: functional; settings: HCT-15, 72 h
[28] = tested on: MDA-MB-231; test: Cytotoxicity against human MDA-MB-231 cells assessed as growth inhibition after 72 hrs by MTT assay; format: functional; settings: MDA-MB-231, 72 h

With COc1ccc2c(c1)nnn1c3ncccc3c(N=O)c21 the GI50 [1] was 42 nM, the GI50 [2] was 1670 nM and the GI50 [3] was 3480 nM. It also gave a GI50 [4] of 9 nM, a GI50 [5] of 8210 nM and a GI50 [6] of 1170 nM. For the same molecule, the GI50 [7] was 1860 nM, the Ratio [8] was 2 and the Activity [9] was “Active”. It also gave a GI50 [10] of 1570 nM, a GI50 [11] of 76 nM and a GI50 [12] of 440 nM. For the same molecule, the Activity [13] was 28.1%, the GI50 [14] was 680 nM and the GI50 [15] was 1680 nM. The GI50 [16] was 850 nM, the GI50 [17] was 130 nM and the Activity [18] was “Active”. It also gave a GI50 [19] of 43 nM, a GI50 [20] of 270 nM and a GI50 [21] of 2180 nM. The GI50 [22] was 260 nM, the GI50 [23] was 6280 nM and the GI50 [24] was 5060 nM. It also gave a GI50 [25] of 1270 nM, a GI50 [26] of 310 nM and a GI50 [27] of 3130 nM. For the same molecule, the GI50 [28] was 1260 nM.

In the case of O=Nc1c2cccnc2n2nnc3ccc(Cl)cc3c12, the GI50 [1] is reported as 100 nM, the GI50 [2] is reported as 1330 nM and the GI50 [3] is reported as 1060 nM. It also gave a GI50 [4] of 17 nM, a GI50 [5] of 3070 nM and a GI50 [6] of 1050 nM. It also gave a GI50 [7] of 610 nM, a GI50 [10] of 1190 nM and a GI50 [11] of 650 nM. For the same molecule, the GI50 [14] was 1000 nM, the GI50 [15] was 2980 nM and the GI50 [16] was 1420 nM. For the same molecule, the GI50 [17] was 570 nM, the GI50 [19] was 300 nM and the GI50 [20] was 190 nM. It also gave a GI50 [21] of 2280 nM, a GI50 [22] of 170 nM and a GI50 [23] of 3180 nM. It also gave a GI50 [24] of 1780 nM, a GI50 [25] of 1910 nM and a GI50 [26] of 560 nM. The GI50 [27] was 960 nM and the GI50 [28] was 680 nM.

With COc1cc2nnc3c4cccnc4[nH]c3c2cc1OC the GI50 [1] was 210 nM, the GI50 [2] was 2460 nM and the GI50 [3] was 4490 nM. The GI50 [4] was 39 nM, the GI50 [5] was 3320 nM and the GI50 [6] was 3700 nM. For the same molecule, the GI50 [7] was 2100 nM, the GI50 [10] was 1790 nM and the GI50 [11] was 490 nM. The GI50 [14] was 2960 nM, the GI50 [15] was 2290 nM and the GI50 [16] was 1480 nM. For the same molecule, the GI50 [17] was 340 nM, the GI50 [19] was 190 nM and the GI50 [20] was 440 nM. For the same molecule, the GI50 [21] was 11300 nM, the GI50 [22] was 190 nM and the GI50 [23] was 2770 nM. The GI50 [24] was 3700 nM, the GI50 [25] was 2740 nM and the GI50 [26] was 710 nM. The GI50 [27] was 1430 nM and the GI50 [28] was 2690 nM.

With COc1ccc2c(c1)nnc1c3cccnc3[nH]c21 the GI50 [1] was 82 nM, the GI50 [2] was 1930 nM and the GI50 [3] was 11800 nM. For the same molecule, the GI50 [4] was 31 nM, the GI50 [5] was 7490 nM and the GI50 [6] was 3470 nM. For the same molecule, the GI50 [7] was 1880 nM, the Ratio [8] was 1.57 and the Activity [9] was “Active”. The GI50 [10] was 1070 nM, the GI50 [11] was 120 nM and the GI50 [12] was 1020 nM. It also gave an Activity [13] of 33.2%, a GI50 [14] of 1130 nM and a GI50 [15] of 2690 nM. The GI50 [16] was 640 nM, the GI50 [17] was 230 nM and the Activity [18] was “Active”. The GI50 [19] was 160 nM, the GI50 [20] was 380 nM and the GI50 [21] was 1960 nM. It also gave a GI50 [22] of 730 nM, a GI50 [23] of 7610 nM and a GI50 [24] of 3430 nM. The GI50 [25] was 8000 nM, the GI50 [26] was 660 nM and the GI50 [27] was 2260 nM. It also gave a GI50 [28] of 1420 nM.

For COc1cc2nnn3c4ncccc4c(N=O)c3c2cc1OC, the GI50 [1] was 39 nM, the GI50 [2] was 2610 nM and the GI50 [3] was 9100 nM. For the same molecule, the GI50 [4] was 18 nM, the GI50 [5] was 4540 nM and the GI50 [6] was 6800 nM. The GI50 [7] was 1990 nM, the Ratio [8] was 2.13 and the Activity [9] was “Active”. For the same molecule, the GI50 [10] was 1710 nM, the GI50 [11] was 400 nM and the GI50 [12] was 510 nM. The Activity [13] was 21%, the GI50 [14] was 5260 nM and the GI50 [15] was 4020 nM. The GI50 [16] was 2250 nM, the GI50 [17] was 260 nM and the Activity [18] was “Active”. For the same molecule, the GI50 [19] was 40 nM, the GI50 [20] was 210 nM and the GI50 [21] was 17300 nM. It also gave a GI50 [22] of 110 nM, a GI50 [23] of 3840 nM and a GI50 [24] of 5530 nM. It also gave a GI50 [25] of 15800 nM, a GI50 [26] of 400 nM and a GI50 [27] of 1620 nM. It also gave a GI50 [28] of 2600 nM.
